Screens (PubChem)
CHOP inh: blocks CHOP induction under ER stress | CHO-K1 CHOP-promoter luciferase, tunicamycin-induced, 15-18 h | inhibition, % at 10 µM | 220,000 tested, 3.8% active;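 active means compounds that reduced the stress-induced luciferase reporter signal by more than about 70% of percent inhibition, limit read from the data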;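 further: 0% = tunicamycin plus vehicle and 100% = wells without tunicamycin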
CHOP UPR activ: activators of apoptotic arm of unfolded protein response (CHOP); CHO-CHOP luciferase reporter, UPR activation, luminescence; percent of tunicamycin response over DMSO baseline; activation, % at 10 µM; 330,000 tested, 0.34% active; AID 449763;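 active means at 10 µM dose, activation of 40% or more, normalized to positive control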;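 further: 100% = tunicamycin at 10 µg/mL and 0% = DMSO alone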
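measured by = luciferase luminescence | assay system = CHO-CHOP cells, stable luciferase reporter of PERK-eIF2a-CHOP signalling | amount = 500 reporter cells seeded per well | timing = 6 h compound exposure at 37 °C after overnight seeding | controls = positive tunicamycin 10 µg/mL, negative DMSO alone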
MPTP block: permeability transition pore inhibition; isolated mouse mitochondria, Ca2+ swelling absorbance, 30 min; inhibition, % at 10 µM; 360,000 tested, 1.4% active;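 active means inhibition of 50% or more, scaled per plate between neutral and stimulator controls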;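 further: 0% = DMSO wells given calcium and 100% = 1 mM EGTA wells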
UPR XBP1 act: adaptive UPR (XBP1) activation. activation, % at 20 µM. 330,000 tested, 0.33% active. AID 463104. CHO-XBP1 luciferase reporter, IRE1-XBP1 UPR activation, luminescence; percent of tunicamycin response, DMSO as zero;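 active means versus positive control, 20 µM dose yields 30% or more activation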;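 further: 100% = tunicamycin at 10 µg/mL and 0% = DMSO only wells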
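Material: CHO cell line with stable XBP1 luciferase reporter; buffer or medium: F12 medium containing 10% fetal bovine serum; compound: single point, 20 µM final compound, 1% DMSO; incubation: 6 h treatment, 37 °C; measured by: glow luminescence from Steady-Glo reagent; evaluation: activation, % of tunicamycin; control set: tunicamycin high, DMSO low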
aDG glyco up: increases alpha dystroglycan glycosylation; Pro5-aDG cells, alpha-DG glycosylation AlphaScreen (IIH6); 0% Pro5, 100% B10-LARGE cell signal; activation, % at 10 µM; 360,000 tested, 0.22% active;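 active means activation of at least 8% versus controls, or a plate z-score of at least 8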;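 further: Pro5 are CHO cells carrying HIG-tagged alpha-DG that lacks glycosylation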
GRIN3A LBD mod: modulators (binders) of human NR3A ligand-binding domain | 340,000 tested, 2.5% active | Tm shift relative to glycine control, % at 25 µM | NR3A LBD differential scanning fluorimetry, Tm shift; 0% = protein alone, 100% = glycine-bound protein;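 active means melting temperature shift of at least 10% of the positive control shift, at one fixed dose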
CHOP inh conf: confirmation of CHOP induction inhibitors; 2,100 tested, 45% active; shares compounds with CHOP inh; inhibition, % at 10 µM; CHO-CHOP promoter luciferase reporter, tunicamycin-induced, luminescence;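 active means mean of three repeat readings of reporter signal inhibition above a set limit, cut at about 70% in these data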;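 further: 0% = tunicamycin plus vehicle and 100% = wells lacking tunicamycin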
UPR CHOP confirm: apoptotic UPR (CHOP) activation, confirmed. CHO-CHOP cells, CHOP-luciferase reporter luminescence; percent of tunicamycin response, DMSO as zero. AID 463112. 1,000 tested, 64% active. activation, % at 10 µM. shares compounds with CHOP UPR activ; in the data active means activation above about 33%;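 further: 0% = DMSO wells and 100% = tunicamycin 10 µg/mL wells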
An asterisk follows results filed as active; nt = not tested or not shown. Hits are enriched below; roughly 5.6% of the tested compounds scored in any of these assays.

SMILES | CHOP inh | CHOP UPR activ | MPTP block | UPR XBP1 act | aDG glyco up | GRIN3A LBD mod | CHOP inh conf | others
C[C@H]1CC[C@@H]2[C@@H](C)[C@H]3[C@H](C[C@H]4[C@@H]5CC=C6C[C@@H](O[C@@H]7O[C@H](CO)[C@H](O)[C@H](O[C@@H]8O[C@H](CO)[C@@H](O)[C@H](O)[C@H]8O)[C@H]7O[C@@H]7O[C@@H](C)[C@H](O)[C@@H](O)[C@H]7O)CC[C@]6(C)[C@H]5CC[C@]34C)N2C1 | 106.4* | -0.4 | -1.9 | 1.5 | -0.1 | -4.5 | -62.4
Cc1ccc(/C=C2\C(=O)NC(=O)N(Cc3ccccc3Cl)C2=O)o1 | 105.0* | 3.7 | 10.9 | 18.7 | -0.1 | 0.6 | -28.0
CN1C(=O)NC(=O)/C(=C\C=C\c2ccccc2[N+](=O)[O-])C1=O | 98.7* | 202.6* | nt | -5.9 | nt | -3.9 | -27.1 | UPR CHOP confirm=262.7*
CN1/C(=C\C=C\C2=[N+](C)c3ccc4ccccc4c3C2(C)C)C(C)(C)c2ccccc21 | 108.1* | -8.6 | nt | -6.2 | nt | nt | 125.0*
Clc1ccc(CSC(Cn2ccnc2)c2ccc(Cl)cc2Cl)cc1 (stereo not drawn) | 108.0* | 1.1 | 6.3 | -4.0 | 0.2 | -34.5 | 49.1
O=C1NC(=O)N(c2ccc3c(c2)OCO3)C(=O)/C1=C/c1cccs1 | 106.4* | 15.5 | 2.7 | 12.7 | -0.1 | -0.3 | -17.2
CC1(C)C[C@H]2C=C(C=O)[C@]3(C=O)C[C@]3(C)[C@H]2C1 | 109.2* | -9.2 | -2.0 | -8.7 | -0.4 | -3.7 | 127.6*
COc1ccccc1-n1c(-c2cccs2)nc2ccccc2c1=O | -7.2 | 1.1 | -0.3 | 2.8 | -0.1 | 0.9 | nt
COC(=O)C1=C(c2ccc(F)cc2F)C[C@@H]2CC[C@H]1N2C(=O)NCc1ccc(C(F)(F)F)cc1 | nt | -0.3 | 1.2 | -3.3 | 0.3 | -12.0 | nt
CCCCCCCn1c(=O)c(C(=O)Nc2cnccn2)c(O)c2ccccc21 | 98.1* | 19.4 | -6.0 | -0.2 | 1.1 | 2.2 | 116.5*
COCCCNC(=O)c1c(N)n(Cc2ccco2)c2nc3ccccc3nc12 | 5.6 | 1.2 | 2.5 | 5.9 | 0.6 | 1.0 | nt
Cc1cccc(N2C(=O)NC(=O)/C(=C\C=C\c3ccco3)C2=O)c1 | 17.5 | 9.7 | 1.2 | 2.8 | -0.1 | 0.3 | nt
CCOc1cc2c(cc1OCC)-n1cccc1C(c1ccccc1OC)NC2 (stereo not drawn) | nt | -0.5 | 2.3 | -2.3 | 0.4 | 2.1 | nt
O=C1NCN(c2ccccc2)C12CCN(CC1COc3ccccc3O1)CC2 (stereo not drawn) | -3.9 | nt | nt | nt | nt | nt | nt
Cc1ccc(N2C(=O)NC(=O)/C(=C\C=C\c3ccco3)C2=O)cc1 | 106.2* | -1.1 | 1.0 | -1.4 | 0.0 | 0.3 | 131.9*
Clc1ccc(COC(Cn2ccnc2)c2ccc(Cl)cc2Cl)cc1 (stereo not drawn) | 45.4 | 0.6 | 2.8 | -5.7 | 0.8 | 3.3 | nt
C=C1C(=O)O[C@H]2C[C@@H](C)[C@@H]3C=CC(=O)[C@@]3(C)C[C@H]12 | 105.4* | 7.3 | nt | -6.2 | nt | -6.0 | 89.6*
Cc1ccc2c(c1)CC1(CN2C)C(=O)NC(=O)N(CCC2=CCCCC2)C1=O (stereo not drawn) | 107.2* | 3.4 | -1.5 | -2.7 | -0.1 | -0.5 | 25.2
O=C1NCN(c2ccccc2)C12CCNCC2 | 100.9* | 1.4 | -3.2 | -0.4 | -0.2 | -2.8 | 9.9
CCOc1cc2c(cc1OCC)-n1cccc1C(c1ccc(C(C)C)cc1)NC2 (stereo not drawn) | nt | -0.1 | 4.4 | 2.6 | 0.7 | -0.2 | nt
C=C1C(=O)O[C@@H]2C[C@@H](C)[C@@H]3C4OC4C(=O)[C@@]3(C)[C@@H](O)[C@H]12 (stereo partly drawn) | 106.8* | -4.6 | 0.0 | -7.6 | -0.4 | -3.4 | 110.1*
Cc1nc2cc([N+](=O)[O-])ccc2c(=O)n1-c1cccc(Br)c1 | nt | 2.1 | 0.4 | -1.1 | 0.1 | 1.9 | nt
O=C1NC(=O)N(c2ccc3c(c2)OCO3)C(=O)/C1=C/c1ccsc1 | 9.3 | -1.8 | -2.9 | -0.3 | 0.1 | -1.9 | nt
Cc1ccc(N2C(=O)NC(=O)/C(=C\C=C\c3ccco3)C2=O)cc1C | 110.4* | nt | -3.9 | nt | 0.0 | 2.1 | 104.1*
CCOC(=O)c1c(C)n(Cc2ccco2)c2ccc(OC)cc12 | 45.4 | -1.3 | -7.7 | -5.6 | 1.0 | 1.2 | nt
SMILES | CHOP inh | CHOP UPR activ | MPTP block | UPR XBP1 act | aDG glyco up | GRIN3A LBD mod | CHOP inh conf | others
Cc1ccc2c(c1)CC1(CN2C)C(=O)NC(=O)N(C(C)C)C1=O (stereo not drawn) | 35.4 | 6.1 | -1.0 | -2.4 | 0.0 | -1.8 | nt
O=C1NC(=O)N(Cc2ccco2)C(=O)/C1=C/C=C/c1ccco1 | 107.8* | 0.1 | 0.1 | -1.4 | 0.0 | 2.2 | 139.8*
O=c1[nH]c(CN2CCNCC2)nc2ccccc12 | 98.0* | 0.5 | -6.4 | -0.5 | 0.1 | 0.7 | -83.8
CC(C)OCCCNC(=O)c1c(N)n(Cc2cccs2)c2nc3ccccc3nc12 | 104.8* | 1.0 | 2.0 | 0.5 | 0.8 | 4.9 | 58.1
COC(=O)C1=C(c2ccc(OC)c(OC)c2)C[C@@H]2CC[C@H]1N2C(=O)N1CCCCC1 | nt | 1.4 | 0.3 | -1.9 | 0.1 | -1.0 | nt
C=C1C(=O)OC2CC(C)C3C=CC(=O)C3(C)C(O)C12 (stereo not drawn) | nt | nt | -2.3 | nt | -0.3 | -1.6 | nt
c1cc2c(cc1N1CCCCC1)C1CC2CCN1 (stereo not drawn) | nt | nt | 1.0 | nt | -0.1 | 3.1 | nt
O=C1C(=O)N(c2ccccc2)P(=O)(N(CCCl)CCCl)N1c1ccccc1 | nt | nt | -1.8 | nt | -0.1 | -1.0 | nt
COC(=O)c1c2[n+](cc3cc(OC)c(OC)cc13)CCc1cc(OC)c(OC)cc1-2 | nt | -1.6 | 2.5 | -0.6 | 0.1 | -3.7 | nt
CCOC(=O)c1c(C)n(Cc2ccco2)c2c1cc(O)c1ccccc12 | 100.7* | 1.5 | 8.2 | 2.6 | 0.1 | -5.7 | -49.4
CN1/C(=C\C=Nc2ccccc2)C(C)(C)c2ccccc21 | 31.2 | 1.2 | 3.6 | 0.9 | 0.9 | 1.0 | nt
COC(C)(C)CCCC(C)C/C=C/C(C)=C/C(=O)OC(C)C (stereo not drawn) | nt | -0.1 | 5.4 | -1.4 | 0.0 | 0.1 | nt
Cc1ccc(/C=C2\C(=O)NC(=O)N(CCc3ccc(F)cc3)C2=O)o1 | 104.7* | 0.0 | 4.8 | 1.0 | -0.2 | 1.4 | -19.8
